# Key:
# [1] = molecular target: Fibroblast growth factor 1 (Homo sapiens, UniProt P05230); test: Binding affinity for human fibroblast growth factor 1 in surface plasmon resonance (SPR) assay
# In short: (§1)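 SPR solution affinity format: growth factor pre-equilibrated with ligand in solution, mixture passed over a heparin-immobilized sensor chip. Free (unbound) growth factor binding to heparin raises the SPR response and gives its concentration. Kd calculated from the decline in free growth factor concentration versus ligand concentration. Values are mean and SD of at least two independent measurements.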
# [2] = molecular target: T1, Fibroblast growth factor 2 (Homo sapiens, UniProt P09038); test: Binding affinity for human fibroblast growth factor 2 in surface plasmon resonance (SPR) assay; in short: as §1
# [3] = molecular target: T1, Fibroblast growth factor 2; test: Binding affinity for human fibroblast growth factor 2 in surface plasmon resonance (SPR) assay (No binding); in short: as §1
# Fibroblast growth factor 1, sequence (P05230 whole entry): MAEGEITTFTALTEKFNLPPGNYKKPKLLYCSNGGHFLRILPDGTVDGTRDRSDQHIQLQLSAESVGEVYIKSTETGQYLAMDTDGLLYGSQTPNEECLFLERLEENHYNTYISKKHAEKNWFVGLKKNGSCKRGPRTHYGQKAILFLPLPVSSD
# T1 sequence (P09038 143-288 limits assumed): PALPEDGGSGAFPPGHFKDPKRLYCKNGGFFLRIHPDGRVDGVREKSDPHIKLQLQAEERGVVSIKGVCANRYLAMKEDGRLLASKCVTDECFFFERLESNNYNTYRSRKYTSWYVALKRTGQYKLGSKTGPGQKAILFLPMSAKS
Structure (SMILES),Kd [1] [µM],Kd [2] [µM],Kd [3] [µM]
CC(C)(CC(=O)N(CCO[C@H]1O[C@@H](COS(=O)(=O)O)[C@@H](OS(=O)(=O)O)[C@H](OS(=O)(=O)O)[C@H]1OS(=O)(=O)O)CC(=O)NC1CCCCC1)CC(=O)N(CCO[C@H]1O[C@@H](COS(=O)(=O)O)[C@@H](OS(=O)(=O)O)[C@H](OS(=O)(=O)O)[C@H]1OS(=O)(=O)O)CC(=O)NC1CCCCC1,10,34,–
CO[C@H]1O[C@@H](COCC(=O)N(CC(=O)NC2CCCCC2)[C@H]2CC[C@H](N(CC(=O)NC3CCCCC3)C(=O)COC[C@@H]3O[C@H](OC)[C@H](OS(=O)(=O)O)[C@@H](OS(=O)(=O)O)[C@@H]3OS(=O)(=O)O)CC2)[C@@H](OS(=O)(=O)O)[C@H](OS(=O)(=O)O)[C@H]1OS(=O)(=O)O,32.6,27.9,–
CO[C@H]1O[C@@H](COCC(=O)N(CCS(=O)(=O)O)CC(=O)NC2CCCCC2)[C@@H](OS(=O)(=O)O)[C@H](OS(=O)(=O)O)[C@H]1OS(=O)(=O)O,296,551,–
O=C(NC1CCCCC1)C(c1ccccc1)N(Cc1ccccc1)C(=O)C1OC(OS(=O)(=O)O)C(OS(=O)(=O)O)C(OS(=O)(=O)O)C1OS(=O)(=O)O (centres undefined),62.5,–,> 800
O=C(CN(CCOS(=O)(=O)O)C(=O)C1OC(OS(=O)(=O)O)C(OS(=O)(=O)O)C(OS(=O)(=O)O)C1OS(=O)(=O)O)NC1CCCCC1 (centres undefined),2340,> 800,–
CO[C@H]1O[C@@H](COCC(=O)N(CC(=O)NC2CCCCC2)Cc2ccccc2)[C@@H](OS(=O)(=O)O)[C@H](OS(=O)(=O)O)[C@H]1OS(=O)(=O)O,260,200,–
O=C(CN(Cc1ccccc1)C(=O)C1OC(OS(=O)(=O)O)C(OS(=O)(=O)O)C(OS(=O)(=O)O)C1O)NC1CCCCC1 (centres undefined),587,1160,–
O=C(CN(Cc1ccccc1)C(=O)CO[C@@H]1[C@H](OS(=O)(=O)O)O[C@H](COS(=O)(=O)O)[C@H](OS(=O)(=O)O)[C@H]1OS(=O)(=O)O)NCCO[C@H]1O[C@@H](COS(=O)(=O)O)[C@@H](OS(=O)(=O)O)[C@H](OS(=O)(=O)O)[C@H]1OS(=O)(=O)O,6.36,85,–

# Second part, the compound after the results:
Kd [1] [µM],Kd [2] [µM],Kd [3] [µM],Structure (SMILES)
4.84,16,–,CO[C@H]1O[C@@H](COCC(=O)N(CC(=O)NCCO[C@H]2O[C@@H](COS(=O)(=O)O)[C@@H](OS(=O)(=O)O)[C@H](OS(=O)(=O)O)[C@H]2OS(=O)(=O)O)Cc2ccccc2)[C@@H](OS(=O)(=O)O)[C@H](OS(=O)(=O)O)[C@H]1OS(=O)(=O)O
122,254,–,O=C(CN(Cc1ccccc1)C(=O)C1OC(OS(=O)(=O)O)C(OS(=O)(=O)O)C(OS(=O)(=O)O)C1OS(=O)(=O)O)NC1CCCCC1 (centres undefined)
34.3,287,–,CC(=O)N(CC(=O)NCCO[C@H]1O[C@@H](COS(=O)(=O)O)[C@@H](OS(=O)(=O)O)[C@H](OS(=O)(=O)O)[C@H]1OS(=O)(=O)O)Cc1ccccc1
104,206,–,O=C(CN(Cc1ccccc1)C(=O)C1OC(OS(=O)(=O)O)C(OS(=O)(=O)O)C(OS(=O)(=O)O)C1OS(=O)(=O)O)NCc1ccccc1 (centres undefined)
